Published values collected from several papers.
Protocols differ between the studies behind these lines.
NPY2R: Neuropeptide Y receptor type 2 (NPY2R, Homo sapiens, UniProt P49146)
Rock2: Rho-associated protein kinase 2 (Rock2, Rattus norvegicus, UniProt Q62868)
PTGS2: Prostaglandin G/H synthase 2 (PTGS2, Homo sapiens, UniProt P35354)
SIGMAR1: Sigma non-opioid intracellular receptor 1 (SIGMAR1, Cavia porcellus, UniProt Q60492)

SMILES	target	test	test system	setting	inhibition [%]
O=C(Nc1ccc(S(=O)(=O)N2CCC(Cl)CC2)cc1)c1ccc([N+](=O)[O-])o1	NPY2R	ligand displacement, radioligand	–	10 µM	4
CNC(=O)c1cc(Oc2ccc(NC(=O)Nc3ccc(Cl)c(C(F)(F)F)c3)cc2)ccn1	Rock2	enzyme activity, inhibitor	–	10 µM	44
CN(C)C1CCN(CC#Cc2nn(C3CCCC3)c3nc(NCc4ccccc4)ncc23)C1 (centres unmarked)	Ribosomal protein S6 kinase beta-1 (RPS6KB1, Homo sapiens, UniProt P23443)	enzyme activity, inhibitor, FRET	–	1 µM	4
COC(=O)c1ccc(O)cc1	PTGS2	enzyme activity, inhibitor	–	15.63 µg/mL	53.2
Cc1ccc(Nc2nccc(N(C)c3ccc4c(C)n(C)nc4c3)n2)cc1S(N)(=O)=O	Rock2	enzyme activity, inhibitor	–	0.3 µM	11
COc1cc2c(cc1OC)CN(C(C)CCc1ccc(O)cc1)CC2 (centres unmarked)	SIGMAR1	ligand displacement, radioligand	–	0.1 µM	34
COc1cc([C@H]2OC[C@H]3[C@@H]2CO[C@@H]3c2cc(OC)c(O)c(OC)c2)cc(OC)c1O	PTGS2	enzyme activity, inhibitor	–	0.98 µg/mL	49.3
CN(Cc1ccc(NC(=O)C2=Cc3cc(-c4ccc(OCCCCCCCF)cc4)ccc3CCC2)cc1)C1CCOCC1	SIGMAR1	ligand displacement, radioligand	–	10 µM	14
O=C1N=C(N2CCCCN2)S/C1=C\c1ccc(F)cc1O	NPY2R	ligand displacement, radioligand	–	10 µM	< 10
Oc1ccc2ccccc2n1	Serum paraoxonase/arylesterase 1 (PON1, Homo sapiens, UniProt P27169)	enzyme activity, inhibitor	–	20 µM	84
C=C[C@@]1(C)C=C2CC[C@@H]3[C@](C)(CCC[C@@]3(C)C(=O)O)[C@H]2CC1	PTGS2	enzyme activity, inhibitor	–	0.98 µg/mL	15.2
O=C(c1ccc(Cl)cc1)N(Cc1ccccc1)C1CCCCC1	Alpha-2B adrenergic receptor (ADRA2B, Homo sapiens, UniProt P18089)	cell-free assay	–	10 µM	7.2
COc1cc(-c2cc(=O)c3c(O)cc(O)cc3o2)ccc1O	PTGS2	enzyme activity, inhibitor	–	0.49 µg/mL	0
CCN1CCN(Cc2ccc(NC(=O)c3ccc(C)c(Oc4ccnc5[nH]ccc45)c3)cc2C(F)(F)F)CC1	Inositol-tetrakisphosphate 1-kinase (Homo sapiens, UniProt Q13572)	target engagement in cells, inhibitor, chemoproteomics	Huh-7	10 µM	-35.5
COc1ccc(-c2cc(=O)c3c(O)cc(O[C@@H]4O[C@H](CO)[C@@H](O)[C@H](O)[C@H]4O)cc3o2)cc1O	PTGS2	enzyme activity, inhibitor	–	0.24 µg/mL	39.7
CC/C(=N\NC(=O)NCc1cccc(O)c1)c1ccc(O)c(C)c1O	NPM/ALK (Nucleophosmin/ALK tyrosine kinase receptor) (NPM1/ALK, Homo sapiens, UniProt P06748+Q9UM73)	enzyme activity, inhibitor	–	0.1 µM	-0.4
COc1cc(NC(C)=O)c(Cl)cc1C(=O)Nc1nccs1	Muscarinic acetylcholine receptor M3 (CHRM3, Homo sapiens, UniProt P20309)	cell-free assay	–	10 µM	-22.1
